The results in this text go back to ChEMBL document CHEMBL2346510, “Synthesis and antifungal evaluation of 7-arylamino-5,8-dioxo-5,8-dihydroisoquinoline-4-carboxylates” (2013).

What all share (type): functional
Test [1] concerns Cryptococcus neoformans. Nature of the test: Antifungal activity against Cryptococcus neoformans KCCM 50564 after 1 day by two fold broth dilution method. The following applies: KCCM 50564, 24 h. Summed up: (§1)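 Yeasts were tested by twofold broth dilution in modified Sabouraud dextrose broth with about 1 × 10⁵ cells/mL inoculum. Final compound concentrations ran from […]. Incubation was at 37 °C with the MIC read after 1 day. Fluconazole and 5-fluorocytosine were the standard comparators.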
In general terms: Dilution methods test growth across graded concentrations, often in twofold steps.

Test [2] has as its system Aspergillus niger. Nature of the test: Antifungal activity against Aspergillus niger KCTC 1231 after 2 days by two fold broth dilution method. The following applies: KCTC 1231, 48 h. Summed up:
(§2)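 Twofold broth dilution in modified Sabouraud dextrose broth, inoculum about 1 × 10⁵ cells/mL. Compounds were tested at final concentrations of […]. Plates were incubated at 37 °C and the MIC was read after 2 days. Fluconazole and 5-fluorocytosine served as reference agents.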

The subject of test [3] is Candida albicans. The test is described as follows: Antifungal activity against Candida albicans Berkout KCCM 50235 after 1 day by two fold broth dilution method. The following applies: Berkout KCCM 50235, 24 h. The essentials: as §1
Test [4] concerns Pichia kudriavzevii. The test is described as follows: Antifungal activity against Candida krusei Berkout KCCM 11655 after 1 day by two fold broth dilution method. The following applies: Berkout KCCM 11655, 24 h. The essentials: as §1
Test [5] has as its system Aspergillus flavus. The test is described as follows: Antifungal activity against Aspergillus flavus KCCM 11899 after 2 days by two fold broth dilution method. The following applies: KCCM 11899, 48 h. The essentials: as §2
Test [6] concerns Candida tropicalis. Nature of the test: Antifungal activity against Candida tropicalis Berkout KCCM 50662 after 1 day by two fold broth dilution method. The following applies: Berkout KCCM 50662, 24 h. The essentials: as §1

Values after ≈ are worked out from the molar mass of the structure shown.

In the case of `COC(=O)c1c(C)nc(C)c2c1C(=O)C=C(Sc1ccc(O)cc1)C2=O`, the MIC is 3.2 µg/mL (≈ 8.66 µM) in test [1]; 6.3 µg/mL (≈ 17.1 µM) in test [2]; 25 µg/mL (≈ 67.7 µM) in test [3]; 6.3 µg/mL (≈ 17.1 µM) in test [4]; 6.3 µg/mL (≈ 17.1 µM) in test [5]; 25 µg/mL (≈ 67.7 µM) in test [6].
On to `Nc1nc(=O)[nH]cc1F` [FLUCYTOSINE], for which the MIC in test [1] turned out to be 12.5 µg/mL (≈ 96.8 µM); in test [2] it was 6.3 µg/mL (≈ 48.8 µM); in test [3] it was 3.2 µg/mL (≈ 24.8 µM); in test [4], 6.3 µg/mL (≈ 48.8 µM); in test [5] it was 6.3 µg/mL (≈ 48.8 µM); in test [6], 3.2 µg/mL (≈ 24.8 µM).
`COC(=O)c1c(C)nc(C)c2c1C(=O)C(Cl)=C(Nc1ccc(Cl)cc1)C2=O`: the MIC was found to be 12.5 µg/mL (≈ 30.8 µM) in test [1]; 3.2 µg/mL (≈ 7.9 µM) in test [2]; 1.6 µg/mL (≈ 3.95 µM) in test [3]; 12.5 µg/mL (≈ 30.8 µM) in test [4]; 1.6 µg/mL (≈ 3.95 µM) in test [5]; 6.3 µg/mL (≈ 15.5 µM) in test [6].
`COC(=O)c1c(C)nc(C)c2c1C(=O)C(Br)=C(Nc1ccc(Br)cc1)C2=O`: the MIC in test [1] stood at 12.5 µg/mL (≈ 25.3 µM); in test [2], 1.6 µg/mL (≈ 3.24 µM); in test [3], 1.6 µg/mL (≈ 3.24 µM); in test [4] it was 12.5 µg/mL (≈ 25.3 µM); in test [5], 3.2 µg/mL (≈ 6.48 µM); in test [6], 1.6 µg/mL (≈ 3.24 µM).
With `COC(=O)c1c(C)nc(C)c2c1C(=O)C(Br)=C(Nc1ccc(Cl)cc1)C2=O`, the MIC in test [1] worked out at 12.5 µg/mL (≈ 27.8 µM); in test [2], 12.5 µg/mL (≈ 27.8 µM); in test [3] it was 25 µg/mL (≈ 55.6 µM); in test [4], 25 µg/mL (≈ 55.6 µM); in test [5], 12.5 µg/mL (≈ 27.8 µM); in test [6] it was 6.3 µg/mL (≈ 14 µM).
On to `COC(=O)c1c(C)nc(C)c2c1C(=O)C=C(Nc1ccc(Br)cc1)C2=O`, for which the MIC in test [1] is 12.5 µg/mL (≈ 30.1 µM); in test [2], 6.3 µg/mL (≈ 15.2 µM); in test [3] it was 12.5 µg/mL (≈ 30.1 µM); in test [4], 12.5 µg/mL (≈ 30.1 µM); in test [5] it was 12.5 µg/mL (≈ 30.1 µM); in test [6], 12.5 µg/mL (≈ 30.1 µM).
With `COC(=O)c1c(C)nc(C)c2c1C(=O)C=CC2=O`, the MIC was 50 µg/mL (≈ 204 µM) in test [1]; above 100 µg/mL in test [2]; 25 µg/mL (≈ 102 µM) in test [3]; 50 µg/mL (≈ 204 µM) in test [4]; 50 µg/mL (≈ 204 µM) in test [5]; 12.5 µg/mL (≈ 51 µM) in test [6].
On to `COC(=O)c1c(C)nc(C)c2c1C(=O)C(Br)=C(Nc1ccc(C)cc1)C2=O`, for which the MIC in test [1] worked out at 6.3 µg/mL (≈ 14.7 µM); in test [2], 6.3 µg/mL (≈ 14.7 µM); in test [3] it was 6.3 µg/mL (≈ 14.7 µM); in test [4], 6.3 µg/mL (≈ 14.7 µM); in test [5], 25 µg/mL (≈ 58.2 µM); in test [6], 1.6 µg/mL (≈ 3.73 µM).
With `COC(=O)c1c(C)nc(C)c2c1C(=O)C(Cl)=C(Nc1ccc(I)cc1)C2=O`, the MIC came out at 3.2 µg/mL (≈ 6.44 µM) in test [1]; 1.6 µg/mL (≈ 3.22 µM) in test [2]; 6.3 µg/mL (≈ 12.7 µM) in test [3]; 12.5 µg/mL (≈ 25.2 µM) in test [4]; 25 µg/mL (≈ 50.3 µM) in test [5]; 6.3 µg/mL (≈ 12.7 µM) in test [6].
On to `COC(=O)c1c(C)nc(C)c2c1C(=O)C(Cl)=C(Nc1ccc(Br)cc1)C2=O`, for which the MIC worked out at 3.2 µg/mL (≈ 7.12 µM) in test [1]; 1.6 µg/mL (≈ 3.56 µM) in test [2]; 1.6 µg/mL (≈ 3.56 µM) in test [3]; 6.3 µg/mL (≈ 14 µM) in test [4]; 6.3 µg/mL (≈ 14 µM) in test [5]; 12.5 µg/mL (≈ 27.8 µM) in test [6].
Turning to `COC(=O)c1c(C)nc(C)c2c1C(=O)C(Cl)=C(Nc1ccc(F)cc1)C2=O`, the MIC is 6.3 µg/mL (≈ 16.2 µM) in test [1]; 1.6 µg/mL (≈ 4.12 µM) in test [2]; 1.6 µg/mL (≈ 4.12 µM) in test [3]; 6.3 µg/mL (≈ 16.2 µM) in test [4]; 6.3 µg/mL (≈ 16.2 µM) in test [5]; 1.6 µg/mL (≈ 4.12 µM) in test [6].
For `COC(=O)c1c(C)nc(C)c2c1C(=O)C(Cl)=C(Nc1ccc(F)c(F)c1)C2=O`, the MIC in test [1] was 12.5 µg/mL (≈ 30.7 µM); in test [2] it was 1.6 µg/mL (≈ 3.93 µM); in test [3], 1.6 µg/mL (≈ 3.93 µM); in test [4], 6.3 µg/mL (≈ 15.5 µM); in test [5] it was 6.3 µg/mL (≈ 15.5 µM); in test [6] it was 25 µg/mL (≈ 61.5 µM).
Take `COC(=O)c1c(C)nc(C)c2c1C(=O)C(Br)=C(Nc1ccc(OC)cc1)C2=O`: the MIC in test [1] worked out at 1.6 µg/mL (≈ 3.59 µM); in test [2], 1.6 µg/mL (≈ 3.59 µM); in test [3], 0.8 µg/mL (≈ 1.8 µM); in test [4], 1.6 µg/mL (≈ 3.59 µM); in test [5], 12.5 µg/mL (≈ 28.1 µM); in test [6] it was 12.5 µg/mL (≈ 28.1 µM).
As for `COC(=O)c1c(C)nc(C)c2c1C(=O)C=C(Nc1ccc(C)cc1)C2=O`, the MIC came out at 12.5 µg/mL (≈ 35.7 µM) in test [1]; 25 µg/mL (≈ 71.4 µM) in test [2]; 25 µg/mL (≈ 71.4 µM) in test [3]; 25 µg/mL (≈ 71.4 µM) in test [4]; 25 µg/mL (≈ 71.4 µM) in test [5]; 25 µg/mL (≈ 71.4 µM) in test [6].
For the compound `COC(=O)c1c(C)nc(C)c2c1C(=O)C=C(Sc1ccc(C)c(C)c1)C2=O`, the minimum inhibitory concentration (MIC) was 6.3 µg/mL (≈ 16.5 µM) in test [1]; 6.3 µg/mL (≈ 16.5 µM) in test [2]; 25 µg/mL (≈ 65.5 µM) in test [3]; 12.5 µg/mL (≈ 32.8 µM) in test [4]; 6.3 µg/mL (≈ 16.5 µM) in test [5]; 12.5 µg/mL (≈ 32.8 µM) in test [6].
As to `COC(=O)c1c(C)nc(C)c2c1C(=O)C(Cl)=C(Nc1ccc(C#N)cc1)C2=O`, the MIC was found to be 1.6 µg/mL (≈ 4.04 µM) in test [1]; 6.3 µg/mL (≈ 15.9 µM) in test [2]; 1.6 µg/mL (≈ 4.04 µM) in test [3]; 12.5 µg/mL (≈ 31.6 µM) in test [4]; 6.3 µg/mL (≈ 15.9 µM) in test [5]; 12.5 µg/mL (≈ 31.6 µM) in test [6].
In the case of `COC(=O)c1c(C)nc(C)c2c1C(=O)C(Br)=C(Nc1ccc(F)c(F)c1)C2=O`, the MIC in test [1] was found to be 12.5 µg/mL (≈ 27.7 µM); in test [2], 6.3 µg/mL (≈ 14 µM); in test [3], 6.3 µg/mL (≈ 14 µM); in test [4], 25 µg/mL (≈ 55.4 µM); in test [5] it was 12.5 µg/mL (≈ 27.7 µM); in test [6], 1.6 µg/mL (≈ 3.55 µM).
For `COC(=O)c1c(C)nc(C)c2c1C(=O)C=C(Sc1ccc(C)cc1)C2=O`, the MIC in test [1] is 1.6 µg/mL (≈ 4.35 µM); in test [2] it was 6.3 µg/mL (≈ 17.1 µM); in test [3] it was 6.3 µg/mL (≈ 17.1 µM); in test [4] it was 12.5 µg/mL (≈ 34 µM); in test [5], 3.2 µg/mL (≈ 8.71 µM); in test [6], 6.3 µg/mL (≈ 17.1 µM).
For the compound `CC(=O)c1cc(O)ccc1O`, the MIC in test [1] is 50 µg/mL (≈ 329 µM); in test [2], above 100 µg/mL; in test [3], 50 µg/mL (≈ 329 µM); in test [4], 100 µg/mL (≈ 657 µM); in test [5] it was 100 µg/mL (≈ 657 µM); in test [6] it was 50 µg/mL (≈ 329 µM).
With `COC(=O)c1c(C)nc(C)c2c1C(=O)C(Cl)=C(Nc1ccc(OC)cc1)C2=O`, the MIC in test [1] was found to be 3.2 µg/mL (≈ 7.98 µM); in test [2], 3.2 µg/mL (≈ 7.98 µM); in test [3], 1.6 µg/mL (≈ 3.99 µM); in test [4], 12.5 µg/mL (≈ 31.2 µM); in test [5], 6.3 µg/mL (≈ 15.7 µM); in test [6] it was 12.5 µg/mL (≈ 31.2 µM).
Regarding `COC(=O)c1c(C)nc(C)c2c1C(=O)C(Br)=C(Nc1ccc(F)cc1)C2=O`, the MIC was found to be 6.3 µg/mL (≈ 14.5 µM) in test [1]; 6.3 µg/mL (≈ 14.5 µM) in test [2]; 6.3 µg/mL (≈ 14.5 µM) in test [3]; 12.5 µg/mL (≈ 28.9 µM) in test [4]; 12.5 µg/mL (≈ 28.9 µM) in test [5]; 6.3 µg/mL (≈ 14.5 µM) in test [6].
On to `OC(Cn1cncn1)(Cn1cncn1)c1ccc(F)cc1F` [FLUCONAZOLE], for which the MIC came out at 6.3 µg/mL (≈ 20.6 µM) in test [1]; 25 µg/mL (≈ 81.6 µM) in test [2]; 50 µg/mL (≈ 163 µM) in test [3]; 25 µg/mL (≈ 81.6 µM) in test [4]; 25 µg/mL (≈ 81.6 µM) in test [5]; 6.3 µg/mL (≈ 20.6 µM) in test [6].
In the case of `COC(=O)c1c(C)nc(C)c2c1C(=O)C(Cl)=C(Nc1ccc(C)cc1)C2=O`, the MIC in test [1] came out at 6.3 µg/mL (≈ 16.4 µM); in test [2], 1.6 µg/mL (≈ 4.16 µM); in test [3], 1.6 µg/mL (≈ 4.16 µM); in test [4] it was 3.2 µg/mL (≈ 8.32 µM); in test [5] it was 25 µg/mL (≈ 65 µM); in test [6] it was 0.8 µg/mL (≈ 2.08 µM).
As to `COC(=O)c1c(C)nc(C)c2c1C(=O)C=C(Nc1ccc(I)cc1)C2=O`, the MIC in test [1] came to 6.3 µg/mL (≈ 13.6 µM); in test [2], 12.5 µg/mL (≈ 27 µM); in test [3] it was 12.5 µg/mL (≈ 27 µM); in test [4], 12.5 µg/mL (≈ 27 µM); in test [5], 12.5 µg/mL (≈ 27 µM); in test [6], 12.5 µg/mL (≈ 27 µM).

In general, MIC refers to the least concentration at which growth counts as inhibited. A lower MIC goes with inhibition by little substance.
